Holding throughout (type): functional
Experiment [1] concerns SK-MEL-2. Kind of experiment: Concentration required to inhibit the growth of human malenoma cancer SK-MEL-2 cell line by 50% after 120 hours; determined by MTT assay. The note with it: SK-MEL-2, 120 h. The gist of the method: (§1)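 Cells (A549, HCT-116, SK-MEL-2 in DMEM; HL-60, MCF-7 in RPMI 1640; 10% FBS) seeded at 1000-1500/well, six wells per concentration, and precultured 1 day. Added 2 µM working solution and 10-fold serial dilutions, or vehicle. MTT read at 544 nm after 120 h at 37 °C, with T0 reference plates. GI50 is 50% of control growth; ≥3 independent runs.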

For experiment [2], the system named is HCT-116. Briefly: Concentration required to inhibit the growth of human colon cancer HCT116 cell line by 50% to initial after 120 hours; determined using MTT assay. To be noted: HCT-116, 120 h.
The test system of experiment [3] is HCT-116. Kind of experiment: Concentration required to cause lethality in human colon cancer HCT116 cell line by 50% after 120 hours; determined by MTT assay. The note with it: HCT-116, 120 h. In a few lines: (§2)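 Cells (DMEM for HCT-116, SK-MEL-2, A549; RPMI 1640 for HL-60, MCF-7; 10% FBS) were seeded at 1000-1500 per well and precultured 1 day. Methanesulfonate-salt drug was added as 10-fold serial dilutions from a 2 μM working solution, six wells per concentration. MTT absorbance was read at 544 nm after 120 h at 37 °C against T0 plates. LC50 is 50% reduction of initial cell number; values are the mean of ≥3 independent determinations.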

For experiment [4], the system named is HL-60. Briefly: Concentration required to inhibit the growth of human leukemia cancer HL-60 cell line by 50% after 120 hours; determined by MTT assay. The note with it: HL-60, 120 h. In a few lines:
as §1
A general note: Tetrazolium dyes change colour on reduction, which living cells bring about.

Experiment [5] concerns MCF7. Kind of experiment: Concentration required to cause lethality in human breast cancer MCF-7 cell line by 50% after 120 hours; determined by MTT assay. To be noted: MCF7, 120 h. The gist of the method: as §2
The subject of experiment [6] is SK-MEL-2. Briefly: Concentration required to cause lethality in human malenoma cancer SK-MEL-2 cell line by 50% after 120 hrs; determined by MTT assay. The note with it: SK-MEL-2, 120 h. In a few lines: as §2
Experiment [7] has as its system A549. Briefly: Concentration required to cause lethality in human […] lung cancer A549 cell line by 50% after 120 hours; determined by MTT assay. To be noted: A549, 120 h. In a few lines:
as §2

Experiment [8] relates to A549. Kind of experiment: Concentration required to inhibit human […] lung cancer A549 cell growth by 50% after 120 hours; determined by MTT assay. To be noted: A549, 120 h. The gist of the method: as §1
Experiment [9] has as its system MCF7. Briefly: Concentration required to inhibit the growth of human breast cancer MCF-7 cell line by 50% after 120 hours; determined by MTT assay. To be noted: MCF7, 120 h. In a few lines:
as §1

The test system of experiment [10] is HL-60. Kind of experiment: Concentration required to cause lethality in human leukemia cancer HL-60 cell line by 50% after 120 hours; determined by MTT assay. To be noted: HL-60, 120 h. The gist of the method: as §2
The subject of experiment [11] is A549. Briefly: Concentration required for inhibition of human […] lung cancer A549 cell growth by 50%, after 120 hours; determined by MTT assay. The note with it: A549, 120 h. In a few lines: as §1

The term GI50 denotes the concentration that inhibits growth by half. Low readings indicate more potent growth inhibition, high ones less potent growth inhibition. For orientation: LC50 means the concentration that kills 50% of the test population. Read a high LC50 as lower toxicity.

`COc1ccc2nc3cc(Cl)ccc3c(NCCCN3CCN(CCCNc4ccc5ncn6c7ccccc7c(=O)c4c56)CC3)c2c1`: the 50% growth inhibitory concentration (GI50) came out at 300 nM in the experiment with SK-MEL-2 [1]; 3.8 nM with HCT-116 [2]; 400 nM in the experiment with HL-60 [4]; 8 nM with A549 [8]; 400 nM with MCF7 [9]. The LC50 in the experiment with HCT-116 [3], in the experiment with MCF7 [5], in the experiment with SK-MEL-2 [6], with A549 [7] and in the experiment with HL-60 [10] was more than 1000 nM in each case.
With `CN(CCCNc1ccc2ncn3c4ccccc4c(=O)c1c23)CCCN1C(=O)c2cccc3cc([N+](=O)[O-])cc(c23)C1=O`, the 50% growth inhibitory concentration (GI50) in the experiment with SK-MEL-2 [1] amounted to 150 nM; in the experiment on HCT-116 [2] it was 8 nM; in the experiment on HL-60 [4], 120 nM; in the experiment with A549 [8] it was 25 nM; in the experiment on MCF7 [9] it was 50 nM. For the same compound, the median lethal concentration (LC50) in the experiment with HCT-116 [3] was 220 nM; in the experiment on MCF7 [5], more than 1000 nM; in the experiment on SK-MEL-2 [6], more than 1000 nM; in the experiment on A549 [7] it was 500 nM; with HL-60 [10], 500 nM.
As to `Nc1cc2c3c(cccc3c1)C(=O)N(CCCN1CCN(CCCNc3ccc4ncn5c6ccccc6c(=O)c3c45)CC1)C2=O`, the GI50 in the experiment on SK-MEL-2 [1] was 15 nM; in the experiment on HCT-116 [2], 2.2 nM; in the experiment on A549 [11] it was 2.5 nM; in the experiment on HL-60 [4], 5 nM; with MCF7 [9] it was 32 nM. Further, the LC50 with HCT-116 [3] is 80 nM; with MCF7 [5], more than 1000 nM; with SK-MEL-2 [6] it was 750 nM; with A549 [7] it was 100 nM; in the experiment with HL-60 [10] it was 450 nM.
As to `O=C1c2cccc3cc([N+](=O)[O-])cc(c23)C(=O)N1CCCN1CCN(CCCNc2ccc3ncn4c5ccccc5c(=O)c2c34)CC1`, the concentration for 50% growth inhibition (GI50) with SK-MEL-2 [1] came out at 4 nM; in the experiment with HCT-116 [2], 0.5 nM; in the experiment on HL-60 [4], 3.5 nM; in the experiment on A549 [8], 0.6 nM; in the experiment with MCF7 [9], 3.2 nM. The LC50 is 32 nM in the experiment on HCT-116 [3]; more than 1000 nM in the experiment on MCF7 [5]; 60 nM in the experiment on SK-MEL-2 [6]; 35 nM in the experiment on A549 [7]; 33 nM in the experiment on HL-60 [10].
With `CN(C)CCN1C(=O)c2cccc3cc([N+](=O)[O-])cc(c23)C1=O` [MITONAFIDE], the concentration for 50% growth inhibition (GI50) was determined as 150 nM in the experiment on SK-MEL-2 [1]; 250 nM with HCT-116 [2]; 45 nM in the experiment on HL-60 [4]; 65 nM in the experiment with A549 [8]; 245 nM with MCF7 [9]. The CC50 with HL-60 [10] (read-out: LC50 (the source's name)) turned out to be 400 nM.
